Source: ChEMBL document CHEMBL4342526, “Exploration of the Structural Space in 4(3H)-Quinazolinone Antibacterials” (J Med Chem, 2020)
≈ marks a conversion by molar mass, not a printed value.

Legend:
Staphylococcus aureus [1] = test: (§1) Potentiation of piperacillin and tazobactam-induced bactericidal activity against methicillin resistant Staphylococcus aureus NRS70 infected in ICR mouse model of neutropenic thigh infection assessed as log reduction in bacterial count in thigh at 40 mg/kg, sc administered at 8 hrs interval for 3 times starting from 1 hr post infection and measured 24 hrs post infection; type: functional
Method in brief: (§2)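 Neutropenic ICR mouse thigh model as above (cyclophosphamide 200 mg/kg ip days −4 and −1; NRS70 1 × 10^6 CFU/mL, 0.1 mL im right thigh); compound given with piperacillin 12 mg/kg plus tazobactam 1.5 mg/kg, sc in 10% DMSO/90% water every 8 h ×3 from 1 h; thigh CFU at 24 h; n = 8; mean ± SEM, ANOVA/Tukey.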

[2] = Selectivity index, ratio of IC50 for human HeLa cells to MIC for clindamycin/erythromycin/spectinomycin-resistant mec-positive Staphylococcus aureus NRS70; type: toxicity
Method in brief: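 HeLa cytotoxicity by XTT assay in triplicate, IC50 by nonlinear regression; ratio IC50 over broth microdilution MIC against NRS70.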

Staphylococcus aureus [3] = test: Bacteriostatic activity against clindamycin/erythromycin/spectinomycin-resistant mec-positive Staphylococcus aureus NRS70 assessed as log reduction in bacterial count at 0.5 to 16 times MIC by time-kill assay; type: functional
[4] = Volume of distribution in ICR mouse at 10 mg/kg, iv by UV-UPLC analysis; type: ADME, organism-based; conditions: in vivo
Method in brief: (§3)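 Female ICR mice, 6–8 weeks old, 20–25 g. Each received 50 μL by tail-vein injection (5 or 10 mg/kg) of a filter-sterilized 2 or 4 mg/mL solution in 20% DMSO/10% Tween-80/70% water. Terminal blood was collected and plasma harvested by centrifugation. Plasma was precipitated with acetonitrile containing internal standard, and the supernatant was analyzed by C18 UPLC with UV detection at 285 nm.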

[5] = AUC (0 to infinity) in ICR mouse at 10 mg/kg, iv by UV-UPLC analysis; type: ADME, organism-based; set-up: dose 10 mg/kg, time infinity, route intravenous; conditions: in vivo; method in brief: as §3
[6] = Elimination half life in ICR mouse at 10 mg/kg, po administered via gavage by UV-UPLC analysis; type: ADME, organism-based; conditions: in vivo, read-out: beta t1/2 (converted)
[7] = Clearance in ICR mouse at 10 mg/kg, iv by UV-UPLC analysis relative to hepatic blood flow; type: ADME, organism-based; conditions: in vivo; method in brief: as §3
[8] = AUC (0 to last) in ICR mouse at 10 mg/kg, iv by UV-UPLC analysis; type: ADME, organism-based; set-up: dose 10 mg/kg, time 0 - last, route intravenous; conditions: in vivo; method in brief: as §3
Bacillus licheniformis = test: Antibacterial activity against Bacillus licheniformis ATCC 12759 measured after 16 to 20 hrs by microdilution method; type: functional
Method in brief: (§4)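 CLSI broth microdilution: two-fold serial dilutions in triplicate in cation-adjusted Mueller–Hinton broth with 2% NaCl, inoculum 5 × 10^5 CFU/mL, incubated at 37 °C for 16–20 h. MIC is the lowest concentration preventing visible growth.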

Bacillus cereus = test: Antibacterial activity against Bacillus cereus ATCC 13061 measured after 16 to 20 hrs by microdilution method; type: functional; method in brief: as §4
Streptococcus pneumoniae = test: Antibacterial activity against Streptococcus pneumoniae ATCC 49619 measured after 16 to 20 hrs by microdilution method; type: functional; method in brief: as §4
Staphylococcus aureus [9] = test: as §1, with “20” for “40”; type: functional; method in brief: as §2
[10] = AUC (0 to infinity) in ICR mouse at 10 mg/kg, po administered via gavage by UV-UPLC analysis; type: ADME, organism-based; set-up: dose 10 mg/kg, route oral, time infinity; conditions: in vivo
[11] = Time at which plasma concentration stays above in vitro MIC for clindamycin/erythromycin/spectinomycin-resistant mec-positive Staphylococcus aureus NRS70 in ICR mouse at 10 mg/kg, iv; type: ADME, organism-based; conditions: in vivo
Method in brief: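 Female ICR mice given single iv tail-vein dose (50 μL of 2 or 4 mg/mL in 20% DMSO/10% Tween-80/70% water); terminal blood at 5, 40 min, 2, 4, 8 h, n = 2 per time point; plasma acetonitrile-precipitated with internal standard, UPLC-UV 285 nm on C18; time above MIC read from concentration profile.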

[12] = system: Staphylococcus haemolyticus; test: Antibacterial activity against Staphylococcus haemolyticus ATCC 29970 measured after 16 to 20 hrs by microdilution method; type: functional; method in brief: as §4
[13] = molecular target: T1, MecA (Staphylococcus aureus) (UniProt Q7DHH4); test: Binding affinity to PBP2a in clindamycin/erythromycin/spectinomycin-resistant mec-positive Staphylococcus aureus NRS70 assessed potentiation of piperacillin and tazobactam-induced bactericidal activity by measuring log reduction in bacterial count at 0.5 times MIC measured after 24 hrs by time-kill assay
T1 sequence (whole entry): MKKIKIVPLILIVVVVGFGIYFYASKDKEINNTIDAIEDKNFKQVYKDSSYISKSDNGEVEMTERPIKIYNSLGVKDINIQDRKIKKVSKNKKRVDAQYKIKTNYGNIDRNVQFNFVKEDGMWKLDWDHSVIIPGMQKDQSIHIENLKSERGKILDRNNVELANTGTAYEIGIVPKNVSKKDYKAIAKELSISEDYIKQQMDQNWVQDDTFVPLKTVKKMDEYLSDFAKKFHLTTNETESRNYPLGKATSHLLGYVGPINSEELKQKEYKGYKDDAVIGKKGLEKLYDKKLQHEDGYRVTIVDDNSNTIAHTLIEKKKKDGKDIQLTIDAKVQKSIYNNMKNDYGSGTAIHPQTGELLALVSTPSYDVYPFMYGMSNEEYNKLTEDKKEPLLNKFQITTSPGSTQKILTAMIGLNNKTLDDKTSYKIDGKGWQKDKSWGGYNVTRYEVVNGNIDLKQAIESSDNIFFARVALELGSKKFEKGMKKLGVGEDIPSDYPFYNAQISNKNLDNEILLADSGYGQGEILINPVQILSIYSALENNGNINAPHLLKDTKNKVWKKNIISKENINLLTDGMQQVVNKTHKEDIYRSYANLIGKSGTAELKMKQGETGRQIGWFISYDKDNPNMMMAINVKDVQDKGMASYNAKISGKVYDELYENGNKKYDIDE

[14] = AUC (0 to last) in ICR mouse at 10 mg/kg, po administered via gavage by UV-UPLC analysis; type: ADME, organism-based; set-up: dose 10 mg/kg, time 0 - last, route oral; conditions: in vivo
Clostridioides difficile = test: Antibacterial activity against Clostridium difficile ATCC 43255 measured after 16 to 20 hrs by microdilution method; type: functional
Staphylococcus aureus [15] = test: Antibacterial activity against clindamycin/erythromycin/spectinomycin-resistant mec-positive Staphylococcus aureus NRS70 measured after 16 to 20 hrs by microdilution method; type: functional
Method in brief: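 CLSI broth microdilution; two-fold serial compound dilutions in triplicate in cation-adjusted Mueller–Hinton broth with 2% NaCl, inoculum 5 × 10^5 CFU/mL; 37 °C for 16–20 h; MIC = lowest concentration with no visible growth.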

[16] = Protein binding in human plasma at 10 uM measured after 6 hrs UV-UPLC based rapid equilibrium dialysis method; type: ADME, cell-free
Method in brief: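 Rapid equilibrium dialysis: human plasma was cleared by centrifugation and spiked from a 1 mM DMSO stock to a final 10 μM, against 0.1 M PBS pH 7.4. Dialysis ran 6 h at 37 °C with orbital shaking. Buffer (free) and plasma (total) aliquots were mixed with internal standard in acetonitrile and measured by UPLC-UV at 285 nm. B% = (Cp−Cf)/Cp×100.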

HeLa = test: Cytotoxicity against human HeLa cells assessed as reduction in cell viability measured after 16 hrs by XTT assay; type: cell-based
Method in brief: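 HeLa cells (ATCC CCL-2), run in triplicate. Viability was read by XTT, and IC50 was obtained by nonlinear regression.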

Q: Which “log(activity)” value (Staphylococcus aureus [1]) does the source give for `N#Cc1ccc(/C=C/c2nc3ccccc3c(=O)n2-c2cc(C(=O)O)ccc2F)cc1` here?
A: Its value is 1.33.

Q: And the selectivity ratio [2]?
A: The selectivity ratio was 124.

Q: And the “log(activity)” value (Staphylococcus aureus [3])?
A: The value was under 3.

Q: What about the Vd [4] of the same compound?
A: The Vd was 0.19 L/kg.

Q: What about the AUC(0-inf) [5] of the same compound?
A: Its AUC(0-inf) is 22000 ng·h/mL.

Q: And the half-life [6]?
A: The half-life was 11.2 h.

Q: And the CL [7]?
A: Its CL is under 10%.

Q: What about the AUClast [8] of the same compound?
A: The AUClast was 1290 µg·min/mL.

Q: And the MIC (Bacillus licheniformis)?
A: The MIC was over 128 µg/mL.

Q: And the MIC (Bacillus cereus)?
A: Its MIC is over 128 µg/mL.

Q: And the MIC (Streptococcus pneumoniae)?
A: The MIC was 8 µg/mL (≈ 19.4 µM).

Q: And the “log(activity)” value (Staphylococcus aureus [9])?
A: The value was 0.75.

Q: And the AUC(0-inf) [10]?
A: The AUC(0-inf) was 16800 ng·h/mL.

Q: What about the “T>MIC” value [11] of the same compound?
A: Its value is 4 h.

Q: What about the MIC [12] of the same compound?
A: Its MIC is 4 µg/mL (≈ 9.72 µM).

Q: What about the log(activity) [13] of the same compound?
A: The log(activity) was over 3.

Q: What about the AUClast [14] of the same compound?
A: The AUClast was 840 µg·min/mL.

Q: And the MIC (Clostridioides difficile)?
A: Its MIC is 128 µg/mL (≈ 311 µM).

Q: And the MIC (Staphylococcus aureus [15])?
A: Its MIC is 0.5 µg/mL (≈ 1.22 µM).

Q: What about the PPB [16] of the same compound?
A: The PPB was 95.4%.

Q: What about the IC50 (HeLa) of the same compound?
A: The IC50 was 62 µg/mL (≈ 151 µM).
